High-throughput results from PubChem.
V-ATPase pHluor – yeast V-ATPase proton transport regulation by pHLuorin; S. cerevisiae, pHLuorin cytosolic pH fluorescence; response, % at 10 µM; 350,000 compounds, 0.37% hits; AID 504577; in the data active = response mostly above about 7.3%, no sharp cut-off; inactive = mostly below about 5.4%; also: actives read high
CR mimetic SO – caloric restriction mimetics inhibiting age-related superoxide in yeast; S. cerevisiae aged cells, superoxide DHE fluorescence; stronger effect = lower value; superoxide response (% of plate mean), % at 10 µM; AID 2690; 330,000 compounds, 0.18% hits;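 active = superoxide response under a set limit, about three screen SD below normal, cut at about 65% in these data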;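 also: yeast aged for seven days with compound at 30 °C before DHE staining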
Rce1 inh – blocks yeast Ras-converting enzyme; Q03530; yeast membranes, quenched prenylated peptide cleavage fluorescence; calls only; 290,000 compounds, 0.27% hits; AID 2563;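 active = fall in fluorescence gain of 50% or more versus controls, with final raw signal at or below 3038400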
Target sequence (Q03530 whole entry, looked up): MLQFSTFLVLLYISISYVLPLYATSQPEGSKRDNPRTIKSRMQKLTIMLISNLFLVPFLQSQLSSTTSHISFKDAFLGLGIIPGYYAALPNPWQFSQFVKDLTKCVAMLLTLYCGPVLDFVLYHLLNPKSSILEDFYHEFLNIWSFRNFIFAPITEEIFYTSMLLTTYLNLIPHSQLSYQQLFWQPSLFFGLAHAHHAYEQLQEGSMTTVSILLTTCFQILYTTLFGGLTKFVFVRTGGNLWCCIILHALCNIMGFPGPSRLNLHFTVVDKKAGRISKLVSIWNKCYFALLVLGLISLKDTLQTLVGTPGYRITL
MIN6 prolif – MIN6 beta-cell proliferation induction; MIN6 cells proliferation, ATPlite luminescence, 48 h; cells starved in 0.2% serum; 100% = growth in 10% serum; proliferation, % at 10 µM; 330,000 compounds, 0.29% hits; AID 2380;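 active = compounds whose signal lies at least 3.5 SD above the mean of all wells on their plate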
T cell HTS – T cell immune modulation candidate; 330,000 compounds, 0.068% hits; response (vesicle binding), % at 7 µM; 2C CD8+ T cell-vesicle binding, flow cytometry; stronger effect = lower value;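 active = response, share of CD8 T cells binding vesicles, and their 90th percentile fluorescence all below set limits, cut at about 80% in these data, passing the limit was not always enough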;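 also: values below 100% mean blocked vesicle binding to the CD8+ T cells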
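incubation = binding step 1.5 h, 37 °C, antibody labelling 20 min, ice | test system = 2C mouse CD8+ T cells | read-out basis = percent CD8+ FL2 mean versus row control | controls = Peptide-free naked vesicles (low) and QL9 vesicles with 0.7% DMSO vehicle (high) | detection = flow cytometry of vesicle-bound cells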
KLK7 zymogen act – activates the human kallikrein-7 zymogen | 370,000 compounds, 0.9% hits | activation, % at 7 µM | purified proKLK7, EDANS-DABCYL substrate fluorescence; 100% is mature enzyme control, 0% vehicle | P49862;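 active = activation above the mean of all tested compounds plus 3 SD, computed per campaign excluding outliers beyond control limits, cut at about 13% in these data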
Target sequence (P49862 whole entry, looked up): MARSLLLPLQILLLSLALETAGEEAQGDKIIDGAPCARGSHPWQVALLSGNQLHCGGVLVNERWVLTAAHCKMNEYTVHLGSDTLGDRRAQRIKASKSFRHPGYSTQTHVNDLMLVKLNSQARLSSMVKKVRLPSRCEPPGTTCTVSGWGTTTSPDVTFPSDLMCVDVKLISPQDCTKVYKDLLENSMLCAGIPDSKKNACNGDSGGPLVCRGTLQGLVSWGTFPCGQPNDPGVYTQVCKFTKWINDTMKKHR
A number is an active result; - = inactive; . = no result shown; + = active, no number. Shown are actives, neighbours in structure and some others; about 1.9% of the full set was active somewhere.

SMILES | V-ATPase pHluor | CR mimetic SO | Rce1 inh | MIN6 prolif | T cell HTS | KLK7 zymogen act
CC(c1ccccc1)N(NC(=O)C(O)(c1ccccc1)c1ccccc1)C(=O)c1ccccc1 (configuration not stated) | - | - | - | 0.0 | - | -
O=S(=O)(c1ccc(Oc2ccc(Cl)cc2)nc1)N1CCOCC1 | - | - | - | - | - | -
CC(C)CCn1c(SCC(=O)NC2CCS(=O)(=O)C2)nc2cc(Cl)ccc2c1=O (configuration not stated) | - | - | - | - | - | -
COc1ccc(/C=C2\SC(=O)N(CCNC(=O)Cn3[nH]c(=O)c4ccccc4c3=O)C2=O)cc1 | - | - | . | - | - | -
Cc1cc(C)n(C(CC(=O)N2CCc3ccccc3C2)C(=O)O)n1 (configuration not stated) | 16 | - | - | - | - | -
CCc1c(C)nc2ncnn2c1NC1CCCc2ccccc21 (configuration not stated) | 13 | - | - | - | - | -
CCc1sc(C(C2C(=O)CC(C)(C)CC2=O)C2C(=O)CC(C)(C)CC2=O)cc1[N+](=O)[O-] | 8.1 | - | . | - | - | -
CCN(CC)C(=O)CC[C@H]1CC[C@]2(CCCN(S(=O)(=O)C3CCCCC3)C2)O1 | . | . | . | . | . | -
CC1CCCCC12NC(=O)N(CC(=O)N1CCN(S(=O)(=O)c3ccc4c(c3)CCC4)CC1)C2=O (configuration not stated) | 25 | . | . | - | . | -
COc1ccc2ccc(=O)oc2c1 | - | - | - | - | - | -
COC(=O)C1=C(C)Nc2nnnn2C1c1cccnc1 (configuration not stated) | - | - | - | - | - | -
Cc1cc(C)cc(Nc2nc(-c3ccc(S(=O)(=O)N4CCCC4)cc3)cs2)c1 | - | - | + | - | - | -
CCOC(=O)NC(=O)c1cn(-c2ccc(OC)cc2)c(=O)[nH]c1=O | - | - | - | - | - | -
Clc1ccc2nc(C3CCCCC3)c(Cc3ccsc3)n2c1 | . | . | . | . | . | -
Cc1ccc(/C=C/C(=O)Nc2cc(S(=O)(=O)N3CCOCC3)ccc2N2CCOCC2)cc1 | - | 62 | . | - | - | -
CC(NC(=O)/C(C#N)=C/c1ccco1)c1ccccc1 (configuration not stated) | - | - | - | - | - | -
CCC(CC)C(=O)Nc1cccc(C(=O)Nc2nnc(C)s2)c1 | 211 | - | - | - | - | -
CC(C)CCN1CCN(Cc2ccc(Oc3ncccn3)cc2)CC1CCO (configuration not stated) | - | - | - | - | - | -
CCc1c(-c2ccc(OC)cc2)ncn1CCc1ccccc1OC | . | . | . | . | . | -
O=C(NCc1ccc(Cl)cc1)N1CCN(Cc2ccccc2)CC1 | - | - | - | - | - | -
COC(=O)N/N=C/c1cn(Cc2ccc(Cl)cc2Cl)c2ccccc12 | - | - | - | - | - | -
CCN(CC)CCCNc1cc(C)nc2cc(-c3cccs3)nn12 | - | - | + | - | - | -
C=CCN1C[C@H](COC(=O)CSc2ccccc2)Oc2cccc(F)c2S1(=O)=O | . | . | . | . | . | -
CCOC(=O)c1c(-c2ccc(OC)cc2)oc2ccc(OCC(N)=O)cc12 | - | - | - | - | - | -
COC(=O)[C@]12C[C@H](CC(=O)N3CCN(C(=O)C4CC4)CC3)C(=O)N(Cc3ccc4c(c3)OCO4)C1=C[C@H](COCc1ccccc1)O[C@@H]2C | . | . | . | . | . | -
SMILES | V-ATPase pHluor | CR mimetic SO | Rce1 inh | MIN6 prolif | T cell HTS | KLK7 zymogen act
Cc1cccc(-c2cc3nc(-c4ccccc4)cc(N4CCC5(CC4)OCCO5)n3n2)c1 | - | - | + | - | - | -
Cc1cc(NC(=O)COC(=O)C2CC(=O)N(c3ccc(Cl)cc3)C2)no1 (configuration not stated) | 16 | - | . | - | - | -
Cc1ccc(S(=O)(=O)c2cn(C)c3cc(N4CCN(C)CC4)c(F)cc3c2=O)c(C)c1 | - | - | - | - | - | -
CCOc1ccccc1/C=C/c1onc(C)c1S(=O)(=O)N1CCC(C(=O)NC(C)(C)C)CC1 | - | - | - | - | - | -
O=C(Nc1ccc2ccccc2c1)c1ccccc1Cl | - | . | . | . | . | -
COC(=O)c1sccc1NC(=O)CSc1nnnn1-c1ccccc1C | - | - | + | - | - | -
Cc1[nH]c2ccccc2c1CCNC(=O)CCC(=O)c1ccccc1 | 17 | - | - | - | - | -
COc1ccc(NC(=O)COc2ccc(/C=C/c3cccc[n+]3C)cc2OC)cc1 | - | - | - | - | - | -
C[C@H](O)[C@@H]1C(=O)N2CCc3c([nH]c4c(-c5ccc6c(c5)OCO6)cccc34)[C@@H]2C[C@@H]1N(C)C(=O)NC1CCCCC1 | . | . | . | . | . | -
CN1C(=O)C(C)(C)c2cc(S(=O)(=O)N3CCCC(C(=O)NCc4ccc(Cl)cc4)C3)ccc21 (configuration not stated) | - | - | - | - | - | -
Cc1ccc(S(=O)(=O)NN2C(=O)c3ccccc3NC2c2cccc(O)c2)cc1 (configuration not stated) | - | - | - | - | - | -
O=S(=O)(c1ccc(-c2csc(Nc3ccc(F)cc3)n2)cc1)N1CCCC1 | - | - | + | - | - | -
CCOCCCNC(=O)C(NC(=O)c1ccc(NC(C)=O)cc1)c1ccccc1 (configuration not stated) | - | 61 | - | - | - | -
CCOC(=O)C1=C(COC(=O)c2cccnc2SC)NC(=O)NC1C (configuration not stated) | - | - | . | - | - | -
NC(=O)N1N=C2/C(=C/c3ccccc3)CCCC2C1c1ccccc1 (configuration not stated) | - | - | + | - | - | -
COC(=O)c1c(C)nc2c(c(SC)nn2-c2ccccc2)c1N | - | - | - | - | - | -
COc1ccc(-c2cc3ccccc3n2CC(O)CNCCO)cc1 (configuration not stated) | - | - | + | - | - | -
Cn1cccc1C(=O)NNC(=O)c1ccccc1Br | - | - | - | - | 0.0 | -
CCCN(CCC)CCNC(=O)c1cc2c(-c3ccccc3F)nn(C)c2s1 | - | - | + | - | - | -
Cc1nc(N2CCCCC2)c2c(C)c(C(=O)Nc3ccccc3C(F)(F)F)sc2n1 | - | - | + | - | - | -
O=C(c1cn(-c2ccccc2)nc1-c1cccs1)N1CCN(c2ccccn2)CC1 | - | - | + | - | - | -
CC(C)c1ccc(/C=C2\SC(=S)N(CCC(=O)NCCCn3ccnc3)C2=O)cc1 | - | - | + | - | - | -
CN(C)C(=O)N1CCC(C(=O)N2CCCC(C(=O)c3ccc(C(C)(C)C)cc3)C2)CC1 (configuration not stated) | - | 63 | - | - | - | -
CCCCCC(=O)NCC(C)NC(=O)CCCCC (configuration not stated) | - | - | - | - | 0.0 | -
